The results in this text go back to ChEMBL document CHEMBL1144747, “(Phenylpiperazinyl-butyl)oxindoles as selective 5-HT7 receptor antagonists” (J Med Chem, 2008).

For orientation: Ki means a dissociation constant, usually derived from enzyme kinetics or from competition with a known ligand. What is called bioavailability is the share of a dose that reaches the circulation, judged against a reference dose that is usually intravenous.

Series [1] addresses D(1A) dopamine receptor (Homo sapiens, UniProt P21728). Description: Inhibition of dopamine D1 receptor.
Series [2] concerns the target 5-hydroxytryptamine receptor 6 (Homo sapiens, UniProt P50406). Description: Inhibition of 5HT6 receptor.
Series [3] concerns Mus musculus. Description: Anxiolytic activity in ip dosed NMRI mouse assessed as behavioral activity for 5 mins by light dark assay. As to conditions: read-out: MED. Type of series: functional. The gist of the method:
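Male NMRI mice, 25–33 g, kept in a dark room and dosed ip 30 min before test, then placed in the centre of the lit area. Over 5 min, time in each area, transitions, and horizontal and vertical activity were recorded. Minimal effective dose by one-way ANOVA with Duncan's test.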

Series [4] addresses T1, 5-hydroxytryptamine receptor 7 (Homo sapiens, UniProt P34969). As to the kind of experiment: Antagonist activity at human 5HT7A receptor expressed in CHO cells assessed as inhibition of […]-induced cAMP elevation at 1 uM. More on the design: scale not given: the % may be the effect or the level left. It counts as functional, cell-based. The method in brief: (§1)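 CHO cells stably expressing human 5-HT7A, cultured in F12:DMEM with 5% FCS, seeded 24 h ahead. Compounds from 1 mM DMSO stock (final DMSO 0.1%) preincubated 10 min, then 20 min with 10 nM 5-CT at 37 °C. Cells lysed, cAMP by EIA, normalized to BCA protein. The 5-CT-induced level is taken as 100%; six independent experiments.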

In series [5] the target is D(2) dopamine receptor (Homo sapiens, UniProt P14416). Description: Inhibition of dopamine D2 receptor.
Chain of D(2) dopamine receptor (P14416 whole entry): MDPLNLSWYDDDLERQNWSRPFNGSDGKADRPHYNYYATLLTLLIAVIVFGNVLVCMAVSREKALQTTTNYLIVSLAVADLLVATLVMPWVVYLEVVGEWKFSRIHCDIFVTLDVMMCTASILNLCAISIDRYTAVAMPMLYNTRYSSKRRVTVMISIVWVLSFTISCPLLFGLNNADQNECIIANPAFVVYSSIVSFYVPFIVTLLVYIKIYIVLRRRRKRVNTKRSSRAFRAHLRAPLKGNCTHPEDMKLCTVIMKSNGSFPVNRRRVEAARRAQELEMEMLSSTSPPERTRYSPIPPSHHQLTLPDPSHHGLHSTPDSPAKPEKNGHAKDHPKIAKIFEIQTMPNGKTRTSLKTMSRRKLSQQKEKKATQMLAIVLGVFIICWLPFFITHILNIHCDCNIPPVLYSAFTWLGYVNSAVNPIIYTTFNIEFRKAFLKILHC
For series [6], the target named is T2, 5-hydroxytryptamine receptor 2C (Homo sapiens, UniProt P28335).
T2 sequence (P28335 whole entry): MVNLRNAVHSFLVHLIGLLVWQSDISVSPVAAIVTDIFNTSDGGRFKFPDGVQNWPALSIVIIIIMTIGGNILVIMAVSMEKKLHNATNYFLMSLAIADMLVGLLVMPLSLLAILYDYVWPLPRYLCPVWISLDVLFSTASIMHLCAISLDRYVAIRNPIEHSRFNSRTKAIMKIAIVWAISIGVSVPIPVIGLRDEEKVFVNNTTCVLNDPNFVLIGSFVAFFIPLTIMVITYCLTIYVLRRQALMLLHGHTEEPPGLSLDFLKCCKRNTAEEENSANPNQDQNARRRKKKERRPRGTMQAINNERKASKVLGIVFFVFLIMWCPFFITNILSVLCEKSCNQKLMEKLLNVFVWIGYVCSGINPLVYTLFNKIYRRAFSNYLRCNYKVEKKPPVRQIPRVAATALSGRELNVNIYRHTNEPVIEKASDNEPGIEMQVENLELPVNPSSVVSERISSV
As to the kind of experiment: Inhibition of 5HT2C receptor.

For series [7], the system named is Rattus norvegicus. As to the kind of experiment: Anxiolytic activity in ip dosed Wistar rat assessed as number of punished licks for 5 mins by conflict drinking test. It counts as functional. Conditions: read-out: MED. The method in brief: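 Modified Vogel test in male Wistar rats, 160–180 g, water-deprived 48 h and fasted 24 h. Dosed ip 30 min before test. After a 30 s free-drinking period, 600 µA, 0.6 s shocks came through the spout every 20 licks over 5 min. Punished licks counted; minimal effective dose reported.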

The target of series [8] is 5-hydroxytryptamine receptor 2A (Homo sapiens, UniProt P28223). Description: Inhibition of 5HT2A receptor.
Chain of 5-hydroxytryptamine receptor 2A (P28223 whole entry): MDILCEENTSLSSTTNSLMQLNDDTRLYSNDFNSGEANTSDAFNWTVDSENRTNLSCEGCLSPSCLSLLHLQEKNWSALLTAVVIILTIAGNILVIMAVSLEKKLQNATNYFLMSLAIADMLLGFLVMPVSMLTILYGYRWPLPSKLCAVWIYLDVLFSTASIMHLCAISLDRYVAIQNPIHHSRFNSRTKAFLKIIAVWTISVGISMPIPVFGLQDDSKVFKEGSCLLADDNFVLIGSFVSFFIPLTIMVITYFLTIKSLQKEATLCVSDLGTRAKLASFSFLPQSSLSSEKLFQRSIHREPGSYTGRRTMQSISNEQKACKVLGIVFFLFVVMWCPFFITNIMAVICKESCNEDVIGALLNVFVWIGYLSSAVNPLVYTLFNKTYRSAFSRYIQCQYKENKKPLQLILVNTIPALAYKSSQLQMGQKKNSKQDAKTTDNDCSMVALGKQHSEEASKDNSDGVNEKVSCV
Series [9] has as its target T3, 5-hydroxytryptamine receptor 1A (Rattus norvegicus) (UniProt P19327).
T3 sequence (whole entry): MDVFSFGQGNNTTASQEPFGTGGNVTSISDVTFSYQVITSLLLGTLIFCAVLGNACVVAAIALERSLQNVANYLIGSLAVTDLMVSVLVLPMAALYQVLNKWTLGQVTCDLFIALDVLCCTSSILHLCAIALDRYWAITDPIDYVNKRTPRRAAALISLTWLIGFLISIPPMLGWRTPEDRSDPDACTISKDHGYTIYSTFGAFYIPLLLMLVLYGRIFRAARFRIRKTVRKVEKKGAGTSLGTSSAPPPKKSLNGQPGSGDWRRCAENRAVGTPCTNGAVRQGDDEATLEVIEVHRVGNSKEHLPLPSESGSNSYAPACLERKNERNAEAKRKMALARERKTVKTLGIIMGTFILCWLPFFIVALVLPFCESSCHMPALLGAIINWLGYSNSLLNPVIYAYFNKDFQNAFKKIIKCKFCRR
Description: Displacement of [3H]8-OH-DPAT from 5HT1A receptor in rat frontal cortex membrane at 0.1 uM. It counts as cell membranes. The gist of the method: (§2)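 Rat tissue homogenized in 50 mM Tris-HCl pH 7.7, washed by repeated 40000g spins with a 10 min 37 °C incubation. Buffer: Tris-HCl, 6.66 mM CaCl2, 16.66 µM pargyline, 0.166% ascorbate. Labelled with 1.5 nM [3H]8-OH-DPAT, 45 min at 25 °C; nonspecific with 10 µM 5-HT. GF/B filtration, then scintillation counting; percent inhibition.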
For orientation: In a radioligand displacement assay an active substance lowers the binding of a labelled ligand.

Series [10] has as its target T3, 5-hydroxytryptamine receptor 1A (Rattus norvegicus). As to the kind of experiment: Displacement of [3H]8-OH-DPAT from 5HT1A receptor in rat frontal cortex membrane at 10 nM. It counts as cell membranes. The gist of the method:
as §2

Series [11] deals with T1, 5-hydroxytryptamine receptor 7. Description: Displacement of [3H]LSD from human recombinant 5HT7 receptor expressed in CHO cells. As to conditions: read-out: Ki. Type of series: cell-based. The method in brief:
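Cloned human 5-HT7 receptor from CHO cells, labelled with [3H]LSD; nonspecific binding with 25 µM clozapine. Stopped by filtration on PEI-soaked GF/C filters, then scintillation counting. Ki from two displacement curves of nine concentrations each, run in triplicate.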

The target of series [12] is T4, Alpha-1A adrenergic receptor (Homo sapiens, UniProt P35348).
T4 sequence (P35348 whole entry): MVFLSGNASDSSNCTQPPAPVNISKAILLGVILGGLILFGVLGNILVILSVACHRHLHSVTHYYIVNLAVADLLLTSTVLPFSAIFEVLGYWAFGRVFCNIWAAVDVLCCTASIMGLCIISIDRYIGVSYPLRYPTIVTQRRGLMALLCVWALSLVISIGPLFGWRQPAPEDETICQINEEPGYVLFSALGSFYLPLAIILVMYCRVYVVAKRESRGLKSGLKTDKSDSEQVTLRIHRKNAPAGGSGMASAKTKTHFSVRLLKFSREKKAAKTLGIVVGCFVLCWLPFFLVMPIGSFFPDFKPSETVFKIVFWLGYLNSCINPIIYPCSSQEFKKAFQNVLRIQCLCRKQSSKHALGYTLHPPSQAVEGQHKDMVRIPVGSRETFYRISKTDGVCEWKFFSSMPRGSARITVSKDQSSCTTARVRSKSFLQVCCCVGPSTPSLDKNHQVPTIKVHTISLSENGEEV
As to the kind of experiment: Inhibition of adrenergic alpha-1 receptor.

Series [13] has as its target T5, 5-hydroxytryptamine receptor 1A (Rattus norvegicus, UniProt P19327).
T5 sequence (P19327 whole entry): T3 sequence (whole entry)
Description: Inhibition of 5HT1A receptor in rat frontal cortex membrane. Type of series: cell membranes. The gist of the method: as §2

The species named for series [14] is Rattus norvegicus. As to the kind of experiment: Metabolic stability in rat. It counts as ADME, organism-based. Conditions: in vitro.
For series [15], the target named is T1, 5-hydroxytryptamine receptor 7. As to the kind of experiment: Antagonist activity at human 5HT7A receptor expressed in CHO cells assessed as inhibition of […]-induced cAMP elevation at 10 nM administered before […] challenge. Type of series: functional, cell-based. Set-up: scale not given: the % may be the effect or the level left. The gist of the method: as §1

A short description of series [16]: Oral bioavailability in rat. It counts as ADME, organism-based. As to conditions: in vivo.

Chain of D(1A) dopamine receptor (P21728 whole entry): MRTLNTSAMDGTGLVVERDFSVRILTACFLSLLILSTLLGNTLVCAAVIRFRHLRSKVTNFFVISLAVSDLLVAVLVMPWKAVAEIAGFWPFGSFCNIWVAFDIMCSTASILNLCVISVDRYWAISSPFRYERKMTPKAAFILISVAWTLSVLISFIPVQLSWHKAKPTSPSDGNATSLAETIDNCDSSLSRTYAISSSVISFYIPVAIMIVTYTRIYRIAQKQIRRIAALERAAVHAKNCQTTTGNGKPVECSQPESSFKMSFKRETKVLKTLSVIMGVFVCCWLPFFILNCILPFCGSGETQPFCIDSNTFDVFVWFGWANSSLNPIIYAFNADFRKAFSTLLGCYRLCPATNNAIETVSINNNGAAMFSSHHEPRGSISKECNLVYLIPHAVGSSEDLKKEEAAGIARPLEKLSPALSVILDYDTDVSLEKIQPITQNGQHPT
Chain of 5-hydroxytryptamine receptor 6 (P50406 whole entry): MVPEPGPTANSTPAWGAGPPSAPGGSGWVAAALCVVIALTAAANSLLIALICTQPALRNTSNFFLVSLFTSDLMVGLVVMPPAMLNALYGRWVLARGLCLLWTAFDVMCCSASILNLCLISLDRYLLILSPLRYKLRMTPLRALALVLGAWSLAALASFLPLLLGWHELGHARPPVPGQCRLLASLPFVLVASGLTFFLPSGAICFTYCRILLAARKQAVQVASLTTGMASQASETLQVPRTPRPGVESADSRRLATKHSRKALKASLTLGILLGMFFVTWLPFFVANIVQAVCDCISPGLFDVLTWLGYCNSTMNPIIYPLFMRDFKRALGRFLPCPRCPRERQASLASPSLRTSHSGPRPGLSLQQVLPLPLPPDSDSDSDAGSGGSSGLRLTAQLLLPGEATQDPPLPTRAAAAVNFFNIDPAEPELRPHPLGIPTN
T1 sequence (P34969 whole entry): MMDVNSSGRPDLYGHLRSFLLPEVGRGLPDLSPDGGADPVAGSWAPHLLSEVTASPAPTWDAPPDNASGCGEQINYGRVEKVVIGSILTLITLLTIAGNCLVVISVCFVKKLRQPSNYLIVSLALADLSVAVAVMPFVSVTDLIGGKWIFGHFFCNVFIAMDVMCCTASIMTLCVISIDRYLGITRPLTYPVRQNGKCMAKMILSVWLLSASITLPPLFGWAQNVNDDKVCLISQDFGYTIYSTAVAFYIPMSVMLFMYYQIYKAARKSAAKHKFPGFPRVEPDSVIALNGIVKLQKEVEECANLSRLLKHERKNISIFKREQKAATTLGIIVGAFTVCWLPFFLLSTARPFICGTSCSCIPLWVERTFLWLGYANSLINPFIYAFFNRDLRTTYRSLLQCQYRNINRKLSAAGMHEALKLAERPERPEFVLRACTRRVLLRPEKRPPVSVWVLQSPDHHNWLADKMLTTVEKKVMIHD

Consider `CCC1(CCCCN2CCN(c3ccc(Cl)cc3)CC2)C(=O)Nc2cc(F)ccc21` (configuration not stated), for which the Ki in series [1] came to 3360 nM; in [2], 187 nM; in series [5], 950 nM; in series [6], 358 nM; in series [8], 19.4 nM; in series [11] it was 0.79 nM. Further, the Ki in [12] was 71.3 nM; in series [13], 1610 nM. In addition, the minimal effective dose in series [3] was above 10 mg/kg; in [7] it was above 20 mg/kg. Besides, the Activity in [4] was above 95%; in series [9], 9%; in series [10], 0%.

Consider `CCC1(CCCCN2CCN(c3ccc(Cl)cc3)CC2)C(=O)Nc2ccccc21` (configuration not stated), for which the minimal effective dose is above 10 mg/kg in [3] and 10 mg/kg in series [7]. This molecule returned a Stability in series [14] of 9%. For the same molecule, the Activity in [9] turned out to be 11%; in series [10], 2%. Moreover, in series [11], the Ki amounted to 0.38 nM.

As to `O=C1Nc2ccc(F)cc2C1CCCCN1CCN(c2ccc(F)cc2)CC1` (configuration not stated), the Stability in series [14] was determined as 40%. Moreover, the minimal effective dose in [7] is above 10 mg/kg. In [9], this molecule gave an Activity of 6%. The Ki in [11] stood at 3.4 nM.

As to `CCC1(CCCCCN2CCN(c3cccc(Cl)c3)CC2)C(=O)Nc2ccccc21` (configuration not stated), the minimal effective dose in [3] and in series [7] was above 10 mg/kg each time. For the same molecule, the Activity in series [4] was above 95%; in series [15] it was 20%; in series [9], 43%; in series [10], 12%. The Ki in [11] amounted to 1.45 nM.

Regarding `O=C1Nc2ccc(F)cc2C1CCCCN1CCN(c2ccccc2)CC1` (configuration not stated), the Ki stood at 1900 nM in [1]; 1800 nM in series [2]; 330 nM in series [5]; 1500 nM in series [6]; 55 nM in [8]; 44 nM in [11]. Moreover, the Ki in series [12] turned out to be 20 nM; in series [13], 150 nM. In addition, the Activity is above 95% in series [4], 40% in series [15], 33% in series [9] and 5% in series [10]. The minimal effective dose in series [7] is below 10 mg/kg.

As to `O=C1Nc2ccc(Cl)c3c2C1(CCCCN1CC=C(c2ccc(Cl)cc2)CC1)CCC3` (configuration not stated), the bioavailability in series [16] turned out to be 18%.

Consider `CCC1(CCCCN2CCN(c3ccc(Cl)cc3)CC2)C(=O)Nc2c(Cl)cc(Cl)cc21` (configuration not stated), for which the minimal effective dose in [3] is below 1 mg/kg; in series [7] it was below 5 mg/kg. This molecule displayed a Stability in series [14] of 76%. Moreover, the Activity in series [9] was 5%. Further, the inhibitory constant (Ki) in series [11] was 10.1 nM.

As to `O=C1Nc2ccccc2C1CCCCN1CCN(c2cccc(Cl)c2)CC1` (configuration not stated), the minimal effective dose was above 10 mg/kg in series [3] and below 5 mg/kg in series [7]. Further, the Activity in series [4] is above 95%; in [15] it was 80%; in series [9], 40%; in series [10], 9%. The Ki in series [11] was determined as 0.49 nM.

In the case of `O=C1Nc2ccccc2C1CCCCN1CCN(c2ccc(Cl)cc2)CC1` (configuration not stated), the Ki is 2400 nM in [1]; 580 nM in series [2]; 960 nM in [5]; 690 nM in series [6]; 17.5 nM in series [8]; 7 nM in series [11]. For the same molecule, the Ki in series [12] was found to be 42 nM; in series [13], 1800 nM. Further, the minimal effective dose is below 1 mg/kg in [3] and below 2.5 mg/kg in series [7]. Further, the Activity in series [4] was above 95%; in series [15], 80%; in [9], 10%.

With `CCC1(CCCCN2CCN(c3cccc(Cl)c3)CC2)C(=O)Nc2ccccc21` (configuration not stated), the minimal effective dose is above 10 mg/kg in [3] and above 20 mg/kg in [7]. For the same molecule, the Activity in series [4] was above 95%; in series [15], 40%; in [9] it was 42%; in [10] it was 11%. In [14], this molecule returned a Stability of 4%. Further, in [11], the Ki was 0.41 nM.
